# ChEMBL document CHEMBL3259751, “A rational design strategy of the novel topoisomerase II inhibitors for the synthesis of the 4-O-(2-pyrazinecarboxylic)-4'-demethylepipodophyllotoxin with antitumor activity by diminishing the relaxation reaction of topoisomerase II-DNA decatenation” (Bioorg Med Chem, 2014)
# The source made the active and inactive calls. The calls are words filed in the database; no cut-off is given here.
# What was measured:
# [1] = Cytotoxicity against human HL-7702 cells after 48 hrs by MTT assay; type: cell-based, L02; details: for IC50: Homo sapiens, L02, 48 h; for Activity: human, l02, 48 h
# [2] = Octanol-water partition coefficient, log P of the compound; type: physicochemical
# In short: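 Partitioning between 1-octanol and water. The compound concentration was measured in each phase, and logP was calculated as the log of the 1-octanol concentration over the water concentration. The water concentration was corrected by an index-error factor, Y = 2.555.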
# [3] = test system: A549; experiment: Cytotoxicity against human A549 cells after 48 hrs by MTT assay; type: functional, cell-based; details: for IC50: A549, 48 h
# In short: (§1)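 Cells seeded at 3500–13,000 per well. A549, HeLa and HepG2 were grown in DMEM and BGC-823 in RPMI 1640, each with 10% CS plus penicillin/streptomycin, at 37 °C and 5% CO₂. Drug exposure lasted 2 days, followed by MTT readout at A₄₉₂, with untreated controls at 0.6–0.8. IC50 was the concentration cutting absorbance by 50%, interpolated by sigmoidal nonlinear regression. Run in triplicate.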
# [4] = Cytotoxicity against human HL-7702 cells after 48 hrs by MTT assay relative to etoposide; type: functional, L02
# [5] = test system: HepG2; experiment: Cytotoxicity against human HepG2 cells after 48 hrs by MTT assay; type: functional, cell-based; details: for IC50: HepG2, 48 h; in short: as §1
# [6] = (§2) Cytotoxicity against human BGC823 cells after 48 hrs by MTT assay; type: functional, cell-based; details: BGC-823, 48 h; in short: as §1
# [7] = test system: HeLa; experiment: Cytotoxicity against human HeLa cells after 48 hrs by MTT assay; type: functional, cell-based; in short: as §1
# [8] = test system: HepG2; experiment: Selectivity ratio of etoposide IC50 to compound IC50 for human HepG2 cells; type: functional
# [9] = test system: A549; experiment: Cytotoxicity against human A549 cells; type: functional, cell-based; in short: as §1
# [10] = test system: A549; experiment: Selectivity ratio of etoposide IC50 to compound IC50 for human A549 cells; type: functional
# [11] = test system: HepG2; experiment: Cytotoxicity against human HepG2 cells; type: functional, cell-based; in short: as §1
# [12] = Cytotoxicity against human BGC823 cells; type: functional, cell-based; details: BGC-823; in short: as §1
# [13] = test system: BGC-823; experiment: Selectivity ratio of etoposide IC50 to compound IC50 for human BGC823 cells; type: functional
# [14] = test system: BGC-823; experiment: as §2; type: functional, cell-based; in short: as §1
# [15] = target: DNA topoisomerase 2-alpha (Homo sapiens) (UniProt P11388); experiment: Inhibition of human DNA topoisomerase-2 using kDNA as substrate assessed as inhibition of DNA relaxation at 1 to 10 uM after 60 mins by agarose gel electrophoresis
# Chain of DNA topoisomerase 2-alpha (Homo sapiens) (P11388 whole entry): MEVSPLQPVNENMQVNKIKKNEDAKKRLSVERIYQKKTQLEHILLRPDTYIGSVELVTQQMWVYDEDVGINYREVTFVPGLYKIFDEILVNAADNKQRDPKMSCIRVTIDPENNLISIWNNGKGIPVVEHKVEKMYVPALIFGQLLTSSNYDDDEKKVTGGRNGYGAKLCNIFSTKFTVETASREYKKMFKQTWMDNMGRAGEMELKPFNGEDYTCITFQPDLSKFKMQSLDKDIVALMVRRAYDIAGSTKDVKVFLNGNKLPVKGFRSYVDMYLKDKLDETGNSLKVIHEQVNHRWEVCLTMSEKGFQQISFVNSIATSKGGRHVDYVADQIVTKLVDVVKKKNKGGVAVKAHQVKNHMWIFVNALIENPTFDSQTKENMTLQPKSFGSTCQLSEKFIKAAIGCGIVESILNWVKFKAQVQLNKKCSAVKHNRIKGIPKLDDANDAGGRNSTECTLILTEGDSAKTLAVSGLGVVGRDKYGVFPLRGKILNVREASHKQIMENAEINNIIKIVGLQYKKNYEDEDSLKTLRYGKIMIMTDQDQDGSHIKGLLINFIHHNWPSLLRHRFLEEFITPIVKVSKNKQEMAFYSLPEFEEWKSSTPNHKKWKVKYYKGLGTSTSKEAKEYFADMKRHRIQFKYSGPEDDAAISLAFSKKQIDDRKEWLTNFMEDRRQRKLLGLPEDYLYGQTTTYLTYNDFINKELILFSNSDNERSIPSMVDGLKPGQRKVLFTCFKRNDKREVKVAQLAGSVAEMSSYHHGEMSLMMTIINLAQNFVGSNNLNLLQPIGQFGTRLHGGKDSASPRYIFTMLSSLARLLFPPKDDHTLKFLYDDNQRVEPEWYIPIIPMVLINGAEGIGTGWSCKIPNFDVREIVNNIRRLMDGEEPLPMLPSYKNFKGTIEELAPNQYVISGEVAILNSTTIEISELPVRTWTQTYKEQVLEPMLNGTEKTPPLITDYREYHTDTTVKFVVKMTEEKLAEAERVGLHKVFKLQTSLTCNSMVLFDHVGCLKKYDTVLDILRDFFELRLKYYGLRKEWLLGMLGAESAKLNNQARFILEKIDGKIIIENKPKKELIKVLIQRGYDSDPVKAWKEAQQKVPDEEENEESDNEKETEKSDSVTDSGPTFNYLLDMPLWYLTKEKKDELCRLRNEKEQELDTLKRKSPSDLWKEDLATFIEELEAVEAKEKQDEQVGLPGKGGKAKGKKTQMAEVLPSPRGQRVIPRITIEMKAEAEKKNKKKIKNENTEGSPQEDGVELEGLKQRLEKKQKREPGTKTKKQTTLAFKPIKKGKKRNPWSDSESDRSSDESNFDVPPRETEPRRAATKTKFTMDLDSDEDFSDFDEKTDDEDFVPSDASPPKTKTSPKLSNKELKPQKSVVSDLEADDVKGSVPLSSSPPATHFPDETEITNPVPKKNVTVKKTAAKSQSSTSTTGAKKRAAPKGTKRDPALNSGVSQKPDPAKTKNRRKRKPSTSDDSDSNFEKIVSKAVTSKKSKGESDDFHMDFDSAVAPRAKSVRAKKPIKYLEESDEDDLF
# [16] = test system: HeLa; experiment: Cell cycle arrest in human HeLa cells assessed as accumulation at G2/M phase at 0.5 uM after 24 hrs by propidium iodide staining-based flow cytometry (reference value: 5.29 %); type: functional
# [17] = test system: HeLa; experiment: Selectivity ratio of etoposide IC50 to compound IC50 for human HeLa cells after 48 hrs by MTT assay; type: functional
# [18] = test system: HepG2; experiment: Selectivity ratio of etoposide IC50 to compound IC50 for human HepG2 cells after 48 hrs by MTT assay; type: functional
# [19] = test system: HeLa; experiment: Induction of apoptosis in human HeLa cells assessed as late apoptotic cells at 10 uM after 48 hrs by Annexin V/propidium iodide staining-based flow cytometry (reference value: 2.3 %); type: functional
# [20] = test system: HeLa; experiment: Cell cycle arrest in human HeLa cells assessed as accumulation at G0/G1 phase at 5 uM after 24 hrs by propidium iodide staining-based flow cytometry (reference value: 37.26 %); type: functional
# [21] = test system: HeLa; experiment: Induction of apoptosis in human HeLa cells assessed as early apoptotic cells at 10 uM after 48 hrs by Annexin V/propidium iodide staining-based flow cytometry (reference value: 2.7 %); type: functional
# [22] = test system: HeLa; experiment: Induction of apoptosis in human HeLa cells assessed as late apoptotic cells at 1 uM after 48 hrs by Annexin V/propidium iodide staining-based flow cytometry (reference value: 2.3 %); type: functional
# [23] = test system: HeLa; experiment: Induction of apoptosis in human HeLa cells assessed as late apoptotic cells at 5 uM after 48 hrs by Annexin V/propidium iodide staining-based flow cytometry (reference value: 2.3 %); type: functional
# [24] = test system: A549; experiment: Selectivity ratio of etoposide IC50 to compound IC50 for human A549 cells after 48 hrs by MTT assay; type: functional
# [25] = test system: HeLa; experiment: Induction of apoptosis in human HeLa cells assessed as early apoptotic cells at 5 uM after 48 hrs by Annexin V/propidium iodide staining-based flow cytometry (reference value: 2.7 %); type: functional
# [26] = test system: HeLa; experiment: Cell cycle arrest in human HeLa cells assessed as accumulation at G0/G1 phase at 0.5 uM after 24 hrs by propidium iodide staining-based flow cytometry (reference value: 37.26 %); type: functional
# [27] = test system: HeLa; experiment: Induction of apoptosis in human HeLa cells after 48 hrs by Annexin V/propidium iodide staining-based flow cytometry; type: functional, cell-based
# [28] = test system: HeLa; experiment: Cell cycle arrest in human HeLa cells after 24 hrs by propidium iodide staining-based flow cytometry; type: functional
# [29] = test system: HeLa; experiment: Cell cycle arrest in human HeLa cells assessed as accumulation at G0/G1 phase at 1 uM after 24 hrs by propidium iodide staining-based flow cytometry (reference value: 37.26 %); type: functional
# [30] = test system: HeLa; experiment: Cell cycle arrest in human HeLa cells assessed as accumulation at G2/M phase at 1 uM after 24 hrs by propidium iodide staining-based flow cytometry (reference value: 5.29 %); type: functional
# [31] = test system: BGC-823; experiment: Selectivity ratio of etoposide IC50 to compound IC50 for human BGC823 cells after 48 hrs by MTT assay; type: functional
# [32] = test system: HeLa; experiment: Induction of apoptosis in human HeLa cells assessed as early apoptotic cells at 1 uM after 48 hrs by Annexin V/propidium iodide staining-based flow cytometry (reference value: 2.7 %); type: functional
# [33] = test system: HeLa; experiment: Cell cycle arrest in human HeLa cells assessed as accumulation at G2/M phase at 5 uM after 24 hrs by propidium iodide staining-based flow cytometry (reference value: 5.29 %); type: functional
SMILES,IC50 [1] [µM],Activity [1],logP [2],IC50 [3] [µM],Activity [4] [%],IC50 [5] [µM],IC50 [6] [µM],IC50 [7] [µM],also measured
COc1cc([C@@H]2c3cc4c(cc3[C@@H](OC(=O)c3cn(C5CC5)c5cc(Cl)c(F)cc5c3=O)[C@H]3COC(=O)[C@H]23)OCO4)cc(OC)c1O,41.8,Dose-dependent effect,0.69,10.1,70,16,17.4,0.6,
COc1cc([C@@H]2c3cc4c(cc3[C@@H](Sc3nc[nH]n3)[C@H]3COC(=O)[C@H]23)OCO4)cc(OC)c1O,,,,,,,,,Ratio IC50 [8]: 2.73; IC50 [9]: 0.76 µM; Ratio IC50 [10]: 221; IC50 [11]: 0.42 µM; IC50 [12]: 0.28 µM; Ratio IC50 [13]: 91
COc1cc([C@@H]2c3cc4c(cc3[C@@H](O[C@@H]3O[C@@H]5CO[C@@H](C)O[C@H]5[C@H](O)[C@H]3O)[C@H]3COC(=O)[C@H]23)OCO4)cc(OC)c1O [ETOPOSIDE],24.6,Dose-dependent effect,0.52,67.2,,15.3,30.7,59.4,Activity [3]: Dose-dependent effect; Activity [5]: Dose-dependent effect; Activity [14]: Dose-dependent effect; IC50 [9]: 168 µM; IC50 [11]: 1.15 µM; inhibition [15]: Active; Activity [7]: Dose-dependent effect; IC50 [12]: 25.7 µM
COc1cc([C@@H]2c3cc4c(cc3[C@@H](OC(=O)c3cnc(C)cn3)[C@H]3COC(=O)[C@H]23)OCO4)cc(OC)c1O,18.6,Dose-dependent effect,0.38,10.5,,14.2,1.5,9.56,
COc1cc([C@@H]2c3cc4c(cc3[C@@H](OC(=O)c3ccc5ccccc5n3)[C@H]3COC(=O)[C@H]23)OCO4)cc(OC)c1O,20.1,Dose-dependent effect,0.8,19.2,,9.18,28.8,20.5,
COc1cc([C@@H]2c3cc4c(cc3[C@@H](OC(=O)Cn3cnc5c3c(=O)n(C)c(=O)n5C)[C@H]3COC(=O)[C@H]23)OCO4)cc(OC)c1O,38,Dose-dependent effect,0.43,6.91,54,7.91,2,0.65,
COc1cc([C@@H]2c3cc4c(cc3[C@@H](NC(=O)c3cnccn3)[C@H]3COC(=O)[C@H]23)OCO4)cc(OC)c1O,53.6,Dose-dependent effect,0.43,16.5,117,6.64,14.4,10.8,
COc1cc([C@@H]2c3cc4c(cc3[C@@H](OC(=O)c3cnccn3)[C@H]3COC(=O)[C@H]23)OCO4)cc(OC)c1O,52.4,Dose-dependent effect,0.33,3.83,114,1.21,4.15,0.6,Activity [16]: 19.88%; Ratio IC50 [17]: 66; Ratio IC50 [18]: 12; Activity [19]: 45.5%; Activity [20]: 4.01%; Activity [21]: 10.8%; Activity [22]: 7.2%; Activity [23]: 30.1%; Ratio IC50 [24]: 16; Activity [25]: 10.3%; Activity [26]: 39.65%; Activity [27]: Dose-dependent effect; Activity [28]: Dose-dependent effect; Activity [29]: 5.49%; inhibition [15]: Active; Activity [30]: 60.96%; Ratio IC50 [31]: 6; Activity [32]: 4.2%; Activity [33]: 66.85%
COc1cc([C@@H]2c3cc4c(cc3[C@@H](NC(=O)Cn3cnc5c3c(=O)n(C)c(=O)n5C)[C@H]3COC(=O)[C@H]23)OCO4)cc(OC)c1O,50.8,Dose-dependent effect,0.56,7.32,106,2.35,5.88,3.18,
COc1cc([C@@H]2c3cc4c(cc3[C@@H](NC(=O)c3cc(O)c(O)c(O)c3)[C@H]3COC(=O)[C@H]23)OCO4)cc(OC)c1O,14.8,Dose-dependent effect,0.29,33.5,,27.4,24.2,22.3,
COc1cc([C@@H]2c3cc4c(cc3[C@@H](NC(=O)c3cnc(C)cn3)[C@H]3COC(=O)[C@H]23)OCO4)cc(OC)c1O,20.7,Dose-dependent effect,0.59,18.7,,6.78,3.49,16.1,
COc1cc([C@@H]2c3cc4c(cc3[C@@H](O)[C@H]3COC(=O)[C@H]23)OCO4)cc(OC)c1O [4'-DEMETHYLEPIPODOPHYLLOTOXIN],13,Dose-dependent effect,0.73,52.1,,18.7,21.3,16,Activity [3]: Dose-dependent effect; Activity [5]: Dose-dependent effect; Activity [14]: Dose-dependent effect; Activity [7]: Dose-dependent effect
